Calls of active or inactive are those of the source. The calls are words filed in the database; no cut-off is given here.
Experiments:
[1] = test system: Vero C1008; assay: (§1) Selectivity index, ratio of CC50 for African green monkey Vero C1008 cells to IC50 for Brugia malayi microflilariae worm; assay type: functional
Procedure, shortened: (§2)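 SI computed as CC50 (Vero C1008) divided by IC50 against adult worms or mf; IC50 values from 48 h exposure of parasites to two-fold dilutions at 37 °C, with % inhibition vs DMSO-treated worms and linear interpolation.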

[2] = test system: Brugia malayi; assay: Antifilarial activity against Brugia malayi microflilariae worm assessed as inhibition of parasite motility after 48 hrs by microscopic analysis; assay type: functional, organism-based
Procedure, shortened: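 B. malayi microfilariae were washed in HBSS (pH 7.2) and plated at 40-50 mf/100 µL/well, in triplicate, in HBSS with penicillin/streptomycin. Two-fold dilutions from 0.38-40 µM were given in DMSO (final <0.1%), with DMSO controls, for 48 h at 37 °C, 5% CO2. Motility was scored microscopically, and IC50 was found by linear interpolation over control.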

[3] = test system: Brugia malayi; assay: Antifilarial activity against Brugia malayi adult worm assessed as inhibition of parasite viability after 48 hrs by MTT assay; assay type: functional
Procedure, shortened: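 Adult female B. malayi washed in HBSS pH 7.2, one worm/mL/well in triplicate, exposed 48 h at 37 °C in 5% CO2 to two-fold dilutions (0.38-40 µM; DEC 15.63-1000 µM) in HBSS with penicillin/streptomycin, DMSO <0.1% final; after motility scoring the same worms taken for MTT reduction; % inhibition vs DMSO control, IC50 by linear interpolation.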

[4] = test system: Brugia malayi; assay: Antifilarial activity against Brugia malayi adult worm infected in jird assessed as reduction in adult worm recovery at 1 mg/kg, sc administered for 5 days starting from day 7/8 post-worm transplantation measured on day 60 post-initiation of drug treatment; assay type: functional, organism-based; set-up: dose 1 mg/kg
Procedure, shortened: (§3)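 Jirds carrying intraperitoneally transplanted B. malayi (sub-periodic) adults were dosed s.c. for 5 days starting day 7/8 after transplantation; test agents were suspended fresh daily in 0.1% Tween-80, DEC in water, ivermectin in 0.1% Tween-80. Killed day 60 p.i.t.; worms recovered from peritoneal washings were counted, and % reduction was calculated vs vehicle controls (4-8 animals).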

[5] = test system: Vero C1008; assay: (§4) Selectivity index, ratio of CC50 for African green monkey Vero C1008 cells to IC50 for Brugia malayi adult worm; assay type: functional; procedure, shortened: as §2
[6] = test system: Brugia malayi; assay: Antifilarial activity against Brugia malayi adult worm infected in jird assessed as embryostatic effect at 1 mg/kg, sc administered for 5 days starting from day 7/8 post-worm transplantation (reference value: 9.80 +/- 5.63%); assay type: functional, organism-based; set-up: dose 1 mg/kg
[7] = test system: Brugia malayi; assay: Antifilarial activity against Brugia malayi adult worm assessed as inhibition of parasite motility after 48 hrs by microscopic analysis; assay type: functional, organism-based
Procedure, shortened: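 Freshly isolated adult female B. malayi were washed in HBSS (pH 7.2) and incubated one worm/ml/well, in triplicate, in HBSS with penicillin/streptomycin. Two-fold dilutions from 0.38-40 µM were given in DMSO (final <0.1%), with DMSO controls. After 48 h, motility was scored 0-4 under a microscope. IC50 was found by linear interpolation of percent inhibition versus DMSO.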

[8] = test system: Brugia malayi; assay: Antifilarial activity against Brugia malayi adult worm infected in jird assessed as microfilaricidal activity at 1 mg/kg, sc administered for 5 days starting from day 7/8 post-worm transplantation measured on day 7 post-initiation of drug treatment; assay type: functional, organism-based; set-up: dose 1 mg/kg
Procedure, shortened: (§5)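 Mf in peritoneal cavity of transplanted jirds were examined on day 7/8 p.i.t. after 5 days of s.c. dosing started on day 7/8; change was expressed as % of the pretreatment mf count.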

[9] = as §1; assay type: functional; procedure, shortened: as §2
[10] = test system: Brugia malayi; assay: Antifilarial activity against third stage infective larvae (L3) form of Brugia malayi infected in Mastomys coucha assessed as female sterilizing efficacy at 100 mg/kg, sc administered for 5 days measured on day 91 post-initiation of drug treatment (reference value: 23%); assay type: functional; conditions: route subcutaneous
[11] = test system: Brugia malayi; assay: Antifilarial activity against Brugia malayi adult worm infected in jird assessed as embryostatic effect at 100 mg/kg, sc administered for 5 days starting from day 7/8 post-worm transplantation (reference value: 9.80 +/- 5.63%); assay type: functional; conditions: route subcutaneous
[12] = Cytotoxicity against African green monkey Vero C1008 cells assessed as cell death by three-fold serial dilution method; assay type: cell-based; conditions: chlorocebus sabaeus
Procedure, shortened: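 Vero C1008 cells exposed to three-fold serial dilutions of test agents, starting above 20 x LC100; CC50 obtained by linear interpolation between the concentrations bracketing 50% inhibition.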

[13] = as §4; assay type: functional; procedure, shortened: as §2
[14] = test system: Brugia malayi; assay: Antifilarial activity against third stage infective larvae (L3) form of Brugia malayi infected in Mastomys coucha assessed as reduction in adult worm recovery at 100 mg/kg, sc administered for 5 days measured on day 91 post-initiation of drug treatment; assay type: functional; conditions: route subcutaneous
Procedure, shortened: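 M. coucha carrying 5-7 month old L3-induced sub-periodic B. malayi infections received 5 days of s.c. dosing (vehicle 0.1% Tween-80; DEC in water). Killed day 91 p.i.t.; adults were recovered from teased heart, lung and testes, and % reduction in recovery was calculated vs vehicle controls.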

[15] = test system: Meriones unguiculatus; assay: Toxicity in jird infected with Brugia malayi adult worm assessed as normal behaviour at 100 mg/kg, sc administered for 5 days starting from day 7/8 post-worm transplantation measured on day 60 post-initiation of drug treatment; assay type: organism-based; set-up: dose 100 mg/kg, route subcutaneous; conditions: gerbil, in vivo, 120 h
[16] = test system: Mastomys coucha; assay: Toxicity in Mastomys coucha infected with third stage infective larvae (L3) form of Brugia malayi assessed as normal behaviour at 100 mg/kg, sc administered for 5 days measured on day 91 post-initiation of drug treatment; assay type: organism-based; set-up: dose 100 mg/kg, route subcutaneous; conditions: in vivo, 120 h
[17] = test system: Brugia malayi; assay: Antifilarial activity against Brugia malayi adult worm infected in jird assessed as microfilaricidal activity at 100 mg/kg, sc administered for 5 days starting from day 7/8 post-worm transplantation measured on day 7 post-initiation of drug treatment; assay type: functional, organism-based; set-up: dose 100 mg/kg; procedure, shortened: as §5
[18] = test system: Brugia malayi; assay: Antifilarial activity against Brugia malayi adult worm infected in jird assessed as macrofilaricidal efficacy by measuring reduction in adult worm recovery at 100 mg/kg, sc administered for 5 days starting from day 7/8 post-worm transplantation measured on day 60 post-initiation of drug treatment; assay type: functional; conditions: route subcutaneous; procedure, shortened: as §3

| Molecule | LC100 [2] [µM] | LC100 [7] [µM] | inhibition (INH) [3] [%] | inhibition [3] | further results |
| --- | --- | --- | --- | --- | --- |
| IVERMECTIN [listing 1 of 2 here] | 2.5 | 5 | – | – | Ratio CC50/IC50 [1]: 146; inhibition ([3]; dose or concentration not given here): 5.8%; inhibition [4]: 21.1%; Ratio CC50/IC50 [5]: 75.4; Activity [6]: 43.2%; Activity [8]: inactive |
| Cc1cc(/C=C/C(=O)c2cccs2)cc(/C=N/c2nccs2)c1O | >40 | >40 | – | – | – |
| CC(C)(C)c1cc(/C=C/C(=O)c2cccs2)cc(/C=N/c2nccs2)c1O | 5 | 2.5 | 49 | – | Ratio CC50/IC50 [9]: 22; IC50 ([2]; Brugia malayi, 48 h): 1.8 µM; Activity [10]: 44%; Activity [11]: 100%; CC50 ([12]; Vero C1008 cells): 40 µM; Ratio CC50/IC50 [13]: 44; IC50 ([7]; Brugia malayi, 48 h): 0.9 µM; inhibition in vivo at 100 mg/kg [14]: 48.6%; Activity [15]: Non-toxic; Activity [16]: Non-toxic |
| Cc1cc(/C=C/C(=O)c2ccco2)cc(/C=N/c2nccs2)c1O | >40 | >40 | 62 | – | – |
| CC(C)c1cc(/C=C/C(=O)c2ccco2)cc(/C=N/c2nccs2)c1O | 10 | 10 | 63 | – | Ratio CC50/IC50 [9]: 17; IC50 ([2]; Brugia malayi, 48 h): 3.5 µM; Activity [10]: 30%; Activity [11]: 0%; CC50 ([12]; Vero C1008 cells): 60 µM; Activity [17]: inactive; Ratio CC50/IC50 [13]: 19; IC50 ([7]; Brugia malayi, 48 h): 3.2 µM; inhibition in vivo at 100 mg/kg [18]: 18.2%; inhibition in vivo at 100 mg/kg [14]: 40.9%; Activity [15]: Non-toxic; Activity [16]: Non-toxic |
| IVERMECTIN [listing 2 of 2 here] | – | – | – | – | IC50 [2]: 1.57 µM; CC50 ([12]; vero): 230 µM; IC50 [7]: 3.05 µM |
| Cc1ccc(C(=O)/C=C/c2cc(/C=N/c3nccs3)c(O)c(C(C)(C)C)c2)cc1 | 40 | >40 | – | inactive | – |
| COc1ccc(C(=O)/C=C/c2cc(/C=N/c3nccs3)c(O)c(C(C)(C)C)c2)cc1 | 40 | >40 | – | inactive | – |
| COc1ccc(C(=O)/C=C/c2cc(C)c(O)c(/C=N/c3nccs3)c2)cc1 | >40 | >40 | 25 | – | – |
| Cc1ccc(C(=O)/C=C/c2cc(/C=N/c3nccs3)c(O)c(C(C)C)c2)cc1 | >40 | >40 | – | – | – |
| CC(C)(C)c1cc(/C=C/C(=O)c2ccco2)cc(/C=N/c2nccs2)c1O | 20 | 40 | – | inactive | Ratio CC50/IC50 [9]: 28.57; IC50 ([2]; Brugia malayi, 48 h): 7.07 µM; CC50 ([12]; Vero C1008 cells): 220 µM |
| Cc1ccc(C(=O)/C=C/c2cc(C)c(O)c(/C=N/c3nccs3)c2)cc1 | >40 | >40 | – | inactive | – |
| CCCc1cc(/C=C/C(=O)c2ccc(C)cc2)cc(/C=N/c2nccs2)c1O | >40 | >40 | – | inactive | – |
| COc1ccc(C(=O)/C=C/c2cc(/C=N/c3nccs3)c(O)c(C(C)C)c2)cc1 | >40 | >40 | 61 | – | – |
| CCCc1cc(/C=C/C(=O)c2ccc(OC)cc2)cc(/C=N/c2nccs2)c1O | >40 | >40 | – | inactive | – |
| CC(C)c1cc(/C=C/C(=O)c2cccs2)cc(/C=N/c2nccs2)c1O | >40 | >40 | – | inactive | – |

Reference: ChEMBL document CHEMBL3259763, “Synthesis and antifilarial activity of chalcone-thiazole derivatives against a human lymphatic filarial parasite, Brugia malayi” (Eur J Med Chem, 2014)
